ChEMBL document CHEMBL4038321, “Design, Synthesis, and Pharmacokinetics of a Bone-Targeting Dual-Action Prodrug for the Treatment of Osteoporosis” (J Med Chem, 2017)

Legend:
[1] = Stability in rat plasma assessed as parent compound remaining at 100 uM measured after 1 hr by HPLC analysis (reference value: 49 to 86%); assay type: ADME, cell-free; details: read-out: Stability
cathepsin K [2] = target: T1, cathepsin K (Homo sapiens, UniProt P43235); test: Substrate activity at recombinant human cathepsin K expressed in Escherichia coli assessed as compound cleavage at 100 uM after 1 hr by HPLC analysis; assay type: ADME; details: read-out: Drug degradation
T1 sequence (P43235 whole entry): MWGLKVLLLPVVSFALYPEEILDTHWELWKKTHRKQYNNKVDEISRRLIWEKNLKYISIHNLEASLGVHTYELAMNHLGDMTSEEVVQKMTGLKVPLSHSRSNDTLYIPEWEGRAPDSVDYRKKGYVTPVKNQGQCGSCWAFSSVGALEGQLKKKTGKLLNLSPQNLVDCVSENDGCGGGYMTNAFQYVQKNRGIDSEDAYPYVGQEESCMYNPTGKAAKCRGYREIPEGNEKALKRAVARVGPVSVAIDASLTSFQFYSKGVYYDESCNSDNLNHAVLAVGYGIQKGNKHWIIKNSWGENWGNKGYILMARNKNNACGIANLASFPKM
Outline: (§1)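 Human procathepsin K, recombinant from E. coli, was activated for 40 min at room temperature in 50 mM NaOAc-HOAc with 200 mM NaCl, pH 4.1. Final assay had 0.2 µM enzyme in 50 mM MES pH 5.5, 2 mM EDTA, 4 mM DTT and 0.15% chondroitin sulfate. Conjugates or the standard substrate Cbz-Leu-Arg-AMC were at 100 µM. Incubation was at 37 °C with HPLC at UV 240 nm; cleavage was taken from release of 4-aminobenzyl alcohol and its DTT adduct.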

cathepsin K [3] = target: T2, cathepsin K (Rattus norvegicus, UniProt O35186); test: Substrate activity at recombinant rat cathepsin K expressed in Escherichia coli assessed as compound cleavage at 100 uM after 1 hr by HPLC analysis; assay type: ADME; details: read-out: Drug degradation
T2 sequence (O35186 whole entry): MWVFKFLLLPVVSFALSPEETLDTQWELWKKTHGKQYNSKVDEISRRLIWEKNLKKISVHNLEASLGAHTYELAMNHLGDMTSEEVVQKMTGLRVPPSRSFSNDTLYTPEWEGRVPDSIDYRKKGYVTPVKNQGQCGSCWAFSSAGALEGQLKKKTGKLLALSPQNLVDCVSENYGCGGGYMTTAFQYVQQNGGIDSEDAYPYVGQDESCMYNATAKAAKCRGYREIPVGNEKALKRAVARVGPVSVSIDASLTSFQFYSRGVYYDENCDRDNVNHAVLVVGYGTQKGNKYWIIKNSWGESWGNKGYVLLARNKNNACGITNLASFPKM
Outline: (§2)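 Rat cathepsin K was recombinant, expressed in E. coli, and used at 0.2 µM final in 50 mM MES pH 5.5 with 2 mM EDTA, 4 mM DTT and 0.15% chondroitin sulfate. Conjugates or the standard substrate Cbz-Leu-Arg-AMC were at 100 µM and incubated at 37 °C. Aliquots were run by HPLC at UV 240 nm. Cleavage was calculated from the appearance of 4-aminobenzyl alcohol plus its DTT-trapped adduct.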

cathepsin K [4] = target: T1, cathepsin K; test: Substrate activity at recombinant human cathepsin K expressed in Escherichia coli assessed as compound cleavage at 100 uM after 3 hrs by HPLC analysis; assay type: ADME; details: read-out: Drug degradation; outline: as §1
[5] = Stability in rat plasma assessed as parent compound remaining at 100 uM measured after 2 hrs by HPLC analysis (reference value: 49 to 86%); assay type: ADME, cell-free; details: read-out: Stability
[6] = Stability in rat plasma assessed as parent compound remaining at 100 uM measured after 4 hrs by HPLC analysis (reference value: 49 to 86%); assay type: ADME, cell-free; details: read-out: Stability
[7] = Stability in rat plasma assessed as parent compound remaining at 100 uM measured after 24 hrs by HPLC analysis (reference value: 49 to 86%); assay type: ADME, cell-free; details: read-out: Stability
[8] = Stability in rat serum assessed as parent compound remaining at 100 uM measured after 1 hr by HPLC analysis (reference value: 93 to 97%); assay type: ADME, cell-free; details: read-out: Stability
[9] = Stability in rat serum assessed as parent compound remaining at 100 uM measured after 2 hrs by HPLC analysis (reference value: 93 to 97%); assay type: ADME, cell-free; details: read-out: Stability
[10] = Stability in rat serum assessed as parent compound remaining at 100 uM measured after 4 hrs by HPLC analysis (reference value: 93 to 97%); assay type: ADME, cell-free; details: read-out: Stability
[11] = Stability in rat serum assessed as parent compound remaining at 100 uM measured after 24 hrs by HPLC analysis (reference value: 93 to 97%); assay type: ADME, cell-free; details: read-out: Stability
cathepsin K [12] = target: T1, cathepsin K; test: Substrate activity at recombinant human cathepsin K expressed in Escherichia coli assessed as compound cleavage at 100 uM after 2 hrs by HPLC analysis; assay type: ADME; details: read-out: Drug degradation; outline: as §1
cathepsin K [13] = target: T2, cathepsin K; test: Substrate activity at recombinant rat cathepsin K expressed in Escherichia coli assessed as compound cleavage at 100 uM after 2 hrs by HPLC analysis; assay type: ADME; details: read-out: Drug degradation; outline: as §2
cathepsin K [14] = target: T2, cathepsin K; test: Substrate activity at recombinant rat cathepsin K expressed in Escherichia coli assessed as compound cleavage at 100 uM after 20 hrs by HPLC analysis; assay type: ADME; details: read-out: Drug degradation; outline: as §2
[15] = Solubility of the compound in phosphate buffer at 2 mg/ml; assay type: physicochemical
Outline: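 Conjugate tested for dissolution at the dosing concentration of 2 mg/mL in PBS alone, then in PBS formulations containing surfactants (PEG400, Tween, Cremaphor). Solutions were judged by visual clarity (homogeneous versus cloudy).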

Plasma = test: Drug metabolism in Sprague-Dawley rat plasma assessed as tritium label liberation in presence of bone powder; assay type: ADME, cell-free
Outline: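 Tritiated conjugate was incubated in rat plasma at 37 °C. At fixed times up to 24 h the mixture was stirred with bovine bone powder to adsorb intact conjugate and any cleaved bisphosphonate. The supernatant was then scintillation counted as unbound, liberated tritium.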

Bone [16] = test: Drug uptake in Sprague-Dawley rat bone at 1 mg/kg, iv after 6 hrs; assay type: ADME, organism-based, Bone element; details: in vivo
Bone [17] = test: Half life in iv dosed Sprague-Dawley rat bone administered as single dose using radiolabeled compound; assay type: ADME, organism-based, Bone element; details: in vivo
Outline: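 Female Sprague Dawley rats, about 13 weeks old on receipt, got a single tail-vein bolus of 5.0 mg/kg conjugate. The dose held 8.90 µCi [3H] and 1.77 µCi [14C] label, in 10% poloxamer 188 brought to pH 8.0 with NaHCO3 and diluted 1:1 with PBS. Groups of 3 were killed at 6 h and 1, 7, 14 and 28 days. Femurs were oxidized and counted, with skeleton taken as 8% of body weight, and label loss from bone gave half-times.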

Bone [18] = test: Drug uptake in Sprague-Dawley rat bone at 0.2 uci, iv administered as single dose using 14C-labeled compound after 4 hrs; assay type: ADME, organism-based, Bone element; details: in vivo

In the case of CC(C)C[C@H](NC(=O)OCc1ccccc1)C(=O)N[C@@H](CCCNC(=N)N)C(=O)Nc1ccc(COC(=O)NCCCC(O)(P(=O)(O)O)P(=O)(O)O)cc1, the remaining at 1 h, 100 µM [1] is reported as 78%, the metabolised at 1 h, 100 µM (cathepsin K [2]) is reported as 66% and the metabolised at 1 h, 100 µM (cathepsin K [3]) is reported as 73%. For the same compound, the metabolised at 3 h, 100 µM (cathepsin K [4]) was 79%, the remaining at 2 h, 100 µM [5] was 78% and the remaining at 4 h, 100 µM [6] was 64%. For the same compound, the remaining at 24 h, 100 µM [7] was 59%, the remaining at 1 h, 100 µM [8] was 97% and the remaining at 2 h, 100 µM [9] was 95%. For the same compound, the remaining at 4 h, 100 µM [10] was 86%, the remaining at 24 h, 100 µM [11] was 70% and the metabolised at 2 h, 100 µM (cathepsin K [12]) was 75%. For the same compound, the metabolised at 2 h, 100 µM (cathepsin K [13]) was 80% and the metabolised at 20 h, 100 µM (cathepsin K [14]) was 95%.

In the case of CCOC(=O)CCCCCCN1C(=O)CC[C@@H]1/C=C/[C@@H](OC(=O)Cc1ccc(COC(=O)N[C@@H](CC(C)C)C(=O)N[C@@H](CCCNC(=N)N)C(=O)Nc2ccc(COC(=O)NCCCC(O)(P(=O)(O)O)P(=O)(O)O)cc2)cc1)C(F)(F)c1ccccc1, the solubility [15] is reported as “Insoluble”.

In the case of CCCCC[C@@H](/C=C/[C@H]1[C@H](O)CC(=O)[C@@H]1C/C=C\CCCC(=O)O)OC(=O)CSCCCC(P(=O)(O)O)P(=O)(O)O, the Drug metabolism (Plasma) is reported as 15%, the Drug uptake (Bone [16]) is reported as 3.5% and the t1/2 (Bone [17]) is reported as 96 to 120 h.

Work on N=C(N)NCCC[C@H](NC(=O)[C@@H]1CCCN1C(=O)OCc1ccccc1)C(=O)Nc1ccc(COC(=O)NCCCC(O)(P(=O)(O)O)P(=O)(O)O)cc1 yielded a remaining at 1 h, 100 µM [1] of 95%, a metabolised at 1 h, 100 µM (cathepsin K [2]) of 90% and a metabolised at 1 h, 100 µM (cathepsin K [3]) of 5%. It also gave a remaining at 2 h, 100 µM [5] of 90%, a remaining at 4 h, 100 µM [6] of 90% and a remaining at 24 h, 100 µM [7] of 65%. It also gave a remaining at 1 h, 100 µM [8] of 89%, a remaining at 2 h, 100 µM [9] of 78% and a remaining at 4 h, 100 µM [10] of 77%. For the same compound, the remaining at 24 h, 100 µM [11] was 69%, the metabolised at 2 h, 100 µM (cathepsin K [12]) was 98% and the metabolised at 2 h, 100 µM (cathepsin K [13]) was 10%. It also gave a metabolised at 20 h, 100 µM (cathepsin K [14]) of 52%.

Compound CCCCC[C@H](O)/C=C/[C@H]1[C@H](O)CC(=O)[C@@H]1C/C=C\CCCC(=O)NCCCC(O)(P(=O)(O)O)P(=O)(O)O has a Drug uptake (Bone [18]) of 15 %ID.
